Assay outcomes (PubChem)
MT stabilizer – microtubule stabilizers in HeLa cells | hit rate 0.83% among 200,000 | HeLa tubulin immunostaining HCS, 24 h; share of cells brighter than vehicle mean+2SD | % tubulin-high responders, % at 10 µM;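 active means plate Z-score above 3 for both tubulin-high and condensed-nucleus cell shares, with cell loss under 80%, at 10 µM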;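 further: anti alpha tubulin signal scored within the nucleus-defined area of each cell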
b-catenin transl – modulators of beta-catenin nuclear translocation. HeLa beta-catenin nuclear translocation, immunofluorescence imaging. hit rate 0.3% among 190,000. nuclear translocation activity, % at 5 µM;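 active means nuclear translocation activity above 50% at 5 µM, with a well cell count of 50 or more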;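 further: per-cell ratio of nuclear to cytoplasmic median beta-catenin stain intensity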
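Technique: fluorescence imaging of beta-catenin antibody stain plus DAPI / Material: human HeLa cell line / Incubation: compound treatment 24 h, 37°C, 5% CO2 / Read-out basis: % activation of per-cell nuclear versus cytoplasmic median beta-catenin signal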
APP transl inh – APP translation inhibition; hit rate 0.82% among 190,000; inhibition, % at 2 µM; SH-SY5Y APP 5'UTR-luciferase reporter, luminescence;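 active means inhibition above a set limit, derived from the sample mean plus 3 SD, cut at about 45% in these data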
BaF3 parental – parental Ba/F3 viability inhibition as JAK2V617F counter-screen; hit rate 1.1% among 220,000; inhibition, % at 5.6 µM; CellTiter-Glo ATP luminescence;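 active means inhibition above a per-campaign cutoff, the mean inhibition of all tested compounds plus 3 SD, cut at about 27% in these data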
Lmaj promast – inhibitors of Leishmania major promastigote growth; inhibition, % at 10 µM; hit rate 9% among 200,000; AID 1063; Leishmania major promastigotes, resazurin fluorescence viability; in the data active means inhibition above about 50%;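 further: promastigotes grown with compound for 44 hours at 28 °C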
Ba/F3 V617F tox – loss of viability in JAK2V617F-driven Ba/F3 cells; Ba/F3 EpoR-JAK2V617F viability, ATP luminescence; inhibition, % at 5.6 µM; hit rate 1.1% among 220,000; AID 1446;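 active means inhibition above the campaign mean plus 3 SD over all tested compounds, cut at about 24% in these data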;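 further: cytokine-independent growth of Ba/F3 cells driven by EpoR plus mutant JAK2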
Lmaj promast 1uM – blocks Leishmania major promastigote growth at 1 uM, repeat screen | inhibition, % at 1 µM | shares compounds with Lmaj promast | hit rate 13% among 1,100 | L. major promastigote growth, resazurin fluorescence, 48 h;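 active means inhibition above about 50% in both repeat tests, limit read from the data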
BaF3 tox 2 – parental Ba/F3 viability inhibition for JAK2V617F counter-screen | shares compounds with Ba/F3 V617F tox | CellTiter-Glo luminescence; cells kept alive by added IL-3 | inhibition, % at 5.6 µM | hit rate 31% among 580;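 active means cell growth inhibition above the hit limit set in the earlier mutant JAK2 cell screen, cut at about 27% in these data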
JAK2V617F conf – confirmation: loss of viability in JAK2V617F-dependent Ba/F3 cells; hit rate 66% among 580; shares compounds with Ba/F3 V617F tox; Ba/F3 EpoR-JAK2V617F viability, CellTiter-Glo luminescence; inhibition, % at 5.6 µM;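 active means mean inhibition above the hit cutoff derived in the earlier primary screen, cut at about 25% in these data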;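 further: higher means lower luminescence from reduced cell ATP and viability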
Numbers stand for hits; - = inactive; . = not tested or not shown. Compounds with a hit are over-represented: about 9.6% of the library has one in this group of screens.

SMILES	MT stabilizer	b-catenin transl	APP transl inh	BaF3 parental	Lmaj promast	Ba/F3 V617F tox	BaF3 tox 2	JAK2V617F conf	others
Cc1oncc1C(=O)NC1CCCCC1	-	-	-	-	-	-	.	.
COC(=O)c1ccccc1NC(=O)NC1CCN(Cc2ccccc2)CC1	-	-	-	-	-	-	.	.
C#CCNC(=O)C1=C[C@@H](C2CCCCC2)C[C@@H](OCCCCO)O1	-	-	-	-	-	-	.	.
CC1(C)Cc2nc3sc4c(SCC(=O)NCc5ccco5)ncnc4c3cc2CO1	29	59	-	-	-	72	62	90
Cc1nn2c(NCc3ccccn3)c3c(nc2c1-c1ccccc1)CCC3	.	-	.	-	.	48	-	59
CCOC(=S)SCC(=O)Nc1nc(-c2ccc(Br)cc2)cs1	-	-	-	-	-	27	71	99
COc1ccc(OC)c(C2CC(=O)c3c([nH]c(C(=O)OC(C)C)c3C)C2)c1 (configuration not stated)	-	.	95	-	-	68	57	90
COc1ccc(CCNC(=O)COc2ccc(N(C)S(=O)(=O)c3ccc(C)cc3)cc2)cc1OC	-	-	-	-	-	-	.	.
CSCCC(NC(=O)C12CC3CC(CC(C3)C1)C2)C(=O)OCC(=O)c1ccc(C)cc1 (configuration not stated)	-	-	-	-	-	-	.	.
COc1ccc(S(=O)(=O)N2CCCC2C(=O)Nc2ccc(C)cc2)cc1 (configuration not stated)	-	-	-	-	-	-	.	.
NC(=O)Cn1nc([N+](=O)[O-])nc1Oc1ccccc1C(=O)N1CCOCC1	-	-	-	-	-	-	.	.
COc1ccc(CN(C(=O)c2cccs2)C(C(=O)NC2CCCCC2)c2ccc3ncccc3c2)cc1 (configuration not stated)	-	.	-	-	-	-	.	.
Cc1cc2c(cc(C(=O)OCC(=O)NCc3cccs3)n2C(C)C)o1	30	65	75	-	-	37	41	90
COc1ccccc1/C=C/C=N/NC(=O)CC1C(=O)NN=C1C (configuration not stated)	.	-	.	-	.	-	.	.
CCOC(=O)C(=NC1CCCCC1)NNc1cccc(C(F)(F)F)c1	-	-	-	-	-	36	-	-
Nc1ccc(NC(=O)c2ccco2)c(Cl)c1	-	-	-	-	-	-	.	.
CCc1cc(CNC(=O)CCc2nnc(CCCc3ccccc3)o2)on1	-	-	-	-	-	-	.	.
Cc1cc(NC(=O)C2CC=CCC2C(=O)O)no1 (configuration not stated)	-	.	-	-	-	-	.	.
O=C(Nn1c(-c2ccc(F)cc2)nc2ccccc2c1=O)c1cccnc1	-	-	-	-	-	66	-	-
O=C(CSCc1ccccc1)Nc1ccc(Cl)cn1	-	-	-	-	-	-	.	.
COC(=O)c1sc(C(C)(C)C)cc1CS(=O)(=O)c1ccccn1	.	-	.	-	.	-	.	.
CCOC(=O)c1ccc(NC(=S)NCc2cccnc2)cc1	-	-	-	-	-	-	.	.
Cc1ccc(C(=O)N2CCN3C(=O)c4ccccc4C23c2ccc(Cl)cc2)cc1 (configuration not stated)	-	-	-	-	94	28	-	36
COc1ccc(Nc2nc(NCc3ccco3)nc(N3CCOCC3)n2)cc1	.	-	.	-	.	-	.	.
CS(=O)(=O)N1N=C(c2cccs2)CC1c1ccccc1F (configuration not stated)	-	-	-	-	-	-	.	.
SMILES	MT stabilizer	b-catenin transl	APP transl inh	BaF3 parental	Lmaj promast	Ba/F3 V617F tox	BaF3 tox 2	JAK2V617F conf	others
O=C(O)/C=C\C(=O)Nc1ccccc1C#Cc1ccc(Br)cc1	-	-	-	-	-	36	-	-
Oc1ccc(/C=N/N2CCN(C3c4ccccc4-c4ccccc43)CC2)cc1O	.	-	.	-	.	70	-	90
COc1ccc(C(=O)CN2CCN(S(=O)(=O)c3cccc([N+](=O)[O-])c3)CC2)cc1	-	-	-	-	-	-	.	.
COC(=O)c1c(C)[nH]c(C)c1-c1cccc([N+](=O)[O-])c1	-	-	-	-	-	-	.	.
Cc1nc2c(-c3ccc(F)cc3)c(C)nn2c(C)c1CCC(=O)Nc1ccccc1F	.	-	.	-	.	79	-	-
O=C(CCCOc1ccc(Cl)cc1Cl)Nc1ccccn1	-	-	-	-	-	-	.	.
O=c1cnn([C@@H]2O[C@H](CO)[C@@H](O)[C@H]2O)c(=O)[nH]1	-	.	-	-	-	36	-	68
S=C(Nc1ccc(Cl)cc1)c1nc2ccccc2s1	-	-	-	-	-	-	.	.
O=C(CCl)N=c1sccn1Cc1cccc2ccccc12	-	-	-	-	-	102	-	99
CC(C)[C@H](NC(=O)c1ccccc1)C(=O)OCC(=O)c1ccccc1F	-	-	-	-	-	-	.	.
O=C(CCl)N=c1sccn1Cc1ccc(Cl)cc1Cl	-	-	-	-	86	101	-	99
Cc1ccc(C)c(Cn2cnc3c(cnn3C(C)(C)C)c2=O)c1	-	-	-	-	-	-	.	.
O=C(c1ccco1)N(Cc1cc2ccccc2[nH]c1=O)CC1CCCO1 (configuration not stated)	-	.	-	-	-	69	-	-
CN(C)CCCNc1cc(C(C)(C)C)nc2c(-c3ccc(Cl)cc3)cnn12	.	-	.	-	.	-	.	.
BrC(=C\c1ccccc1)/C=N/n1cnnc1	-	-	79	-	100	65	55	96
Cc1ccccc1NC(=O)CC1(c2ccc(N(C)C)cc2)C(=O)c2ccccc2C1=O	-	.	-	-	-	-	.	.
Cc1ccc(S(=O)(=O)NC(=O)NCc2ccc3c(c2)OCO3)cc1	-	.	-	-	-	-	.	.
Cc1ccc(O)c(NC(=O)CSc2ccc(Cl)cc2)c1	-	-	-	-	-	43	-	71
COc1ccc(-c2cc(-c3cc(C)ccc3O)[nH]n2)cc1	-	-	-	-	-	32	-	80
Nc1nc2n(n1)C(c1cccc(Cl)c1)CC(c1ccc(F)cc1)N2 (configuration not stated)	-	.	-	-	-	-	.	.
COc1ccc(OC)c(/C=C/C(=O)NCCc2nc3ccccc3[nH]2)c1	.	-	.	-	.	-	.	.
COc1ccc(-n2nnnc2S(=O)(=O)CC(=O)N2CCCCC2)cc1	-	.	-	-	93	27	-	88	Lmaj promast 1uM=-
COc1ccccc1N1CCN(CCCOc2ccc(F)cc2)CC1	-	.	-	-	-	-	.	.
O=C(Nc1ccc(Cl)cc1)/C(=C/c1cccc(O)c1)c1nc2ccccc2s1	-	-	-	-	100	68	-	98
O=C(C1CCCN(Cc2nc(-c3ccc(Cl)cc3)no2)C1)N1CCOCC1 (configuration not stated)	-	-	-	-	-	-	.	.
